From PubChem BioAssay
Most compounds without a hit are left out; they make up all but 1.3% or so of the library.
PDI inh – inhibitors of human PDI, primary screen, biochemical, turbidity, single point, plate reader. Protein disulfide-isomerase (Homo sapiens), P07237. PDI insulin aggregation turbidity, A650, 90 min. inhibition, % at 10 µM. 350,000 compounds, 0.052% hits;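 active means mean inhibition across replicates of 30% or more, whatever share of single replicates reach that level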
FN deposit inh – inhibitors of fibronectin matrix deposition, primary screen, AH1F cells, Alexa488-fibronectin fluorescence, plate reader; 350,000 compounds, 0.086% hits; inhibition, % at 12.6 µM; AH1F fibroblasts, overnight; AID 743247, 2014;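 active means mean inhibition across replicates of 30% or more, regardless of how many single replicates reach that level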
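Test system: AH1F fibroblast monolayer depositing Alexa488-labelled fibronectin into matrix. Input: 10000 cells per well. Technique: fluorescence, ex 485 nm, em 525 nm. Buffer or medium: DMEM plus 2% serum, read in PBS. Timing: 1 h cell adhesion before compound, then overnight fibronectin incubation. Compound: single dose, pinned. Read-out basis: inhibition from reduced deposited-fibronectin fluorescence.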
AF4-AF9 inh – inhibitors of AF4 peptide binding to AF9, primary screen, biochemical, AlphaScreen, biotin-AF4 peptide, FLAG-AF9, single point; Protein AF-9 (Homo sapiens), P42568; 350,000 compounds, 0.47% hits; inhibition, % at 10 µM;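 active means every replicate reaching a set inhibition limit, whatever the replicate mean, cut at about 25% in these data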
ERp5 block – inhibitors of ERp5-driven insulin aggregation, primary screen, biochemical, turbidity, absorbance 650 nm, single point | Protein disulfide-isomerase A6 (Homo sapiens), Q15084 | 90 min | inhibition, % at 9.99 µM | 350,000 compounds, 0.05% hits;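 active means mean replicate inhibition above about 25%, with every replicate also reaching it, limit read from the data, passing the limit was not always enough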
SIRT5 inh – SIRT5 desuccinylase inhibitors, primary screen, biochemical, fluorescence imaging, single point, set 5. NAD-dependent protein deacylase sirtuin-5, mitochondrial (Homo sapiens), Q9NXA8. Purified SirT5, succinyl-peptide AMC, trypsin-coupled fluorescence. inhibition, % at 15 µM. 330,000 compounds, 1.1% hits. AID 652115, 2013; in the data active means inhibition above about 15%
Target sequence (Q9NXA8 whole entry, looked up): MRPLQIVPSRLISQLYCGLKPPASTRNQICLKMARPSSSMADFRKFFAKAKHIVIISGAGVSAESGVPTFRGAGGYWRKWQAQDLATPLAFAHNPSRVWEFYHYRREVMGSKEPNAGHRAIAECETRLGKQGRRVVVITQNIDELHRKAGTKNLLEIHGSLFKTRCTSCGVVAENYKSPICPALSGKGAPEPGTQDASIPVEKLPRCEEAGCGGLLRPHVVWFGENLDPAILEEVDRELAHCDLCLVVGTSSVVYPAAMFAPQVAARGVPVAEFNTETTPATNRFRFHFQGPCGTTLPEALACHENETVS
Of the large screens only hits and unclear results are named; the others gave an inactive call; ! = not active in a repeat.

O=C(NCCc1ccccc1)C1c2ccccc2C(=O)N1Cc1cccs1 (stereo unspecified)	SIRT5 inh 33.5 (no result: AF4-AF9 inh)
CCN(c1cccc(C)c1)S(=O)(=O)c1cc2c3c(c1)CCC(=O)N3CCC2	none
COc1ccc(NC(=O)Nc2ccc3c(c2)C(=O)N([C@@H](C)CO)C[C@@H](C)[C@H](CN(C)C(=O)Nc2cccc4ccccc24)OCCCC[C@H](C)O3)cc1	SIRT5 inh 20 (no result: PDI inh)
CC(C)[C@H](NC(=O)[C@H](CCCN=C(N)N)NC(=O)NC(Cc1ccccc1)C(=O)O)C(=O)NC(C=O)CCCN=C(N)N (stereo partly specified)	SIRT5 inh 46
COC(=O)c1cc(C#N)c(N2CCOCC2)nc1C	none
CC(=O)OC1CCC2(C)C(CCC3C2CC(=O)C2(C)C3CC(C3CCCC3=O)C2C(C)=O)C1 (stereo unspecified)	SIRT5 inh 15
CO[C@H]1CN(C)C(=O)c2cc(NC(=O)Nc3ccc(Cl)c(Cl)c3)ccc2OC[C@@H](C)NC[C@H]1C	none (no result: PDI inh, AF4-AF9 inh, ERp5 block)
Clc1cccc(Cl)c1Cn1cnc2c(NCc3ccco3)ncnc21	none (no result: FN deposit inh)
CC1=C(C(=O)N(C)C)CC(CC(=O)NCc2ccco2)C(=O)N1Cc1ccccc1 (stereo unspecified)	SIRT5 inh 16
O=C(Nc1ccc(S(=O)(=O)N2CCCCC2)cc1)c1ccc(F)cc1	none
COc1ccc(NC(=O)N(C)C[C@@H]2OCCCC[C@H](C)Oc3ccc(NC(=O)Cc4ccccc4)cc3C(=O)N([C@@H](C)CO)C[C@@H]2C)cc1	none (no result: PDI inh, FN deposit inh)
C[C@@H]1CN([C@H](C)CO)C(=O)c2cc(N(C)C)ccc2O[C@H]1CN(C)Cc1ccc(-c2ccccc2)cc1	AF4-AF9 inh 50 (no result: PDI inh, FN deposit inh)
C[C@@H]1CN([C@H](C)CO)S(=O)(=O)c2ccc(/C=C/c3ccccc3)cc2O[C@@H]1CN(C)C(=O)NC1CCCCC1	none (no result: PDI inh, FN deposit inh)
C[C@@H]1CCCCO[C@H](CN(C)C(=O)Nc2ccc(F)cc2)[C@@H](C)CN([C@H](C)CO)C(=O)c2cc(NC(=O)Nc3ccccc3)ccc2O1	AF4-AF9 inh 43 (no result: PDI inh)
C[C@@H]1CCCCO[C@@H](CN(C)Cc2ccc3c(c2)OCO3)[C@H](C)CN([C@H](C)CO)C(=O)c2cc(NC(=O)Nc3ccc4c(c3)OCO4)ccc2O1	AF4-AF9 inh 32 (no result: PDI inh)
O=C(CSc1ccccc1C(=O)O)NCc1ccccc1	SIRT5 inh 15
O=C(Nc1cc(F)ccc1F)N1CC(=O)N2[C@H](CO)[C@@H](c3ccc(C#CC4CCCCC4)cc3)[C@@H]2C1	SIRT5 inh 18 (no result: PDI inh, FN deposit inh)
Cn1nc(C(C)(C)C)cc1C(=O)NNC(=O)c1cccc(Cl)c1	AF4-AF9 inh 39.7
CN1CCN(c2ccc(NC(=O)c3ccc(Oc4ccccc4)cc3)cc2)CC1	none
CCCCCc1cc(=O)oc2c(C(CCN(CC)CC)c3ccc(N(C)C)cc3)c(OC)cc(OC)c12 (stereo unspecified)	AF4-AF9 inh 52
Cc1ccc(S(=O)(=O)N(C)C[C@H]2OCCCC[C@H](C)Oc3ccc(NS(=O)(=O)c4ccccc4)cc3C(=O)N([C@H](C)CO)C[C@H]2C)cc1	SIRT5 inh 27 (no result: PDI inh, FN deposit inh)
COc1cccc(/C=C/C(=O)NNC(=O)c2ccncc2)c1OC	none
Cc1ccc(S(=O)(=O)N(C)CCCC(=O)NC(C)(C)CO)cc1	SIRT5 inh 27
Cc1c(CCC(=O)N[C@@H](CC(C)C)C(=O)O)c(=O)oc2cc3oc4c(c3cc12)CCCC4	PDI inh 38
C[C@@H]1CCCCO[C@H](CN(C)CC2CCCCC2)[C@H](C)CN([C@@H](C)CO)C(=O)c2cc(NS(=O)(=O)c3ccc(F)cc3)ccc2O1	none (no result: PDI inh, FN deposit inh)
O=C(O)Cc1ccc(N=Nc2c(O)c(C(=O)O)cc3ccccc23)cc1	SIRT5 inh 30.8
Cc1c(/C=N/Nc2nc3ccccc3[nH]2)c2ccccc2n1C	AF4-AF9 inh 25.0 (no result: ERp5 block)
CCOC(=O)C(CCC(C)=O)C(=O)c1ccccc1 (stereo unspecified)	none (no result: SIRT5 inh)
CCCN1CCN(C(=S)NCc2ccc(Cl)cc2)CC1	none
CCN(CC)c1ccc(Nc2nc(Cl)ncc2Br)cc1	AF4-AF9 inh 27.1
C[C@@H]1CN([C@H](C)CO)C(=O)c2cc(N(C)C)ccc2O[C@H]1CN(C)Cc1ccccc1	none (no result: PDI inh, FN deposit inh)
CC(C)n1nnnc1SCC(=O)Nc1cccc(F)c1	none
CN=c1scc(-c2ccc([N+](=O)[O-])cc2)n1/N=C/c1ccco1	none
O=C(Cc1ccc(F)cc1)Nc1nc(-c2ccc(F)c(F)c2)cs1	SIRT5 inh 16
Cc1ccc(S(=O)(=O)Nc2ccc3c(c2)C(=O)N([C@@H](C)CO)C[C@@H](C)[C@@H](CN(C)CC2CCCCC2)OCCCC[C@H](C)O3)cc1	SIRT5 inh 17 (no result: PDI inh, FN deposit inh)
CCCN(C)C[C@@H]1Oc2cc(C#CC3(O)CCCC3)ccc2S(=O)(=O)N([C@H](C)CO)C[C@@H]1C	SIRT5 inh 6.2 (no result: PDI inh, FN deposit inh)
COc1ccc(OC)c(NC2c3ncccc3C(=O)N2Cc2ccco2)c1 (stereo unspecified)	SIRT5 inh 16 (no result: FN deposit inh)
CS(=O)(=O)N1CCCCC1c1cc(C(=O)Nc2ccc3c(c2)OCO3)no1 (stereo unspecified)	none (no result: SIRT5 inh)
CSc1ccc(C(=O)C2CCCN(C(=O)c3ccc4c(c3)OCO4)C2)cc1 (stereo unspecified)	SIRT5 inh 16
COc1ccc(C2CC(=O)c3cc(OC)c(OC)cc32)cc1OC (stereo unspecified)	none
O=C(O)CCCCCn1c(SCc2cc(=O)n3ccccc3n2)nc2ccsc2c1=O	none
O=C(OCCc1cc2ccccc2c(=O)o1)c1ccc(F)cc1	SIRT5 inh 33
C/C=C/c1ccc2c(c1)O[C@H](CN(C)C(=O)NC1CCCC1)[C@@H](C)CN([C@H](C)CO)S2(=O)=O	none (no result: PDI inh)
COc1ccc([C@H]2CC(=O)C=C(c3ccc4ccccc4c3)C2)cc1OC	SIRT5 inh 15.1
CO[C@H]1CN(C)C(=O)c2cc(NC(=O)Nc3cc(Cl)cc(Cl)c3)ccc2OC[C@H](C)NC[C@H]1C	FN deposit inh 32! (no result: PDI inh, AF4-AF9 inh)
O=C(/C=C/c1cccnc1)c1cccc(O)c1	PDI inh 44.4, AF4-AF9 inh inconclusive
C/C=C/c1ccc2c(c1)O[C@@H](CN(C)C(=O)NC1CCCC1)[C@@H](C)CN([C@@H](C)CO)S2(=O)=O	none (no result: PDI inh)
O=C1C(CSCc2ccccc2)NC(=S)N1c1ccccc1 (stereo unspecified)	none
O=C(COC(=O)c1ccccc1O)Nc1ccc(OC(F)F)cc1	none (no result: FN deposit inh, AF4-AF9 inh, ERp5 block, SIRT5 inh)
CCCCCCSc1ccc([C@@H]2[C@H]3C(=O)N(C)C(=O)[C@H]3[C@]3(C(=O)OC)CCCCN23)cc1OC	FN deposit inh 31.5
C/C(=N\NC(=O)COc1cccc(C)c1)c1ccc2ccccc2c1O	none
COc1ccc(C2NCCc3cc(OC)c(OC)cc32)cc1OC (stereo unspecified)	FN deposit inh active (no result: AF4-AF9 inh, ERp5 block, SIRT5 inh)
Cc1ccc(/C=N/NC(=O)C[n+]2ccccc2)o1	SIRT5 inh 21.4
CN(C)CCCN(C(=O)c1ccco1)c1nc2ccc(Cl)cc2s1	none
COc1ccc(S(=O)(=O)Nc2ccc3c(c2)CC(=O)N([C@H](C)CO)C[C@@H](C)[C@H](CN(C)CC2CC2)O3)cc1	none (no result: PDI inh)
C[C@H](CO)N1C[C@H](C)[C@@H](CN(C)S(=O)(=O)c2cccs2)Oc2ccc(NC(=O)CCC(F)(F)F)cc2C1=O	SIRT5 inh 25!
CNC[C@@H]1Oc2c(N)cccc2C(=O)N([C@H](C)CO)C[C@H]1C	none (no result: PDI inh)
CCOC(=O)c1c(C)[nH]c(C(=O)OCc2c(C)noc2C)c1C	none (no result: FN deposit inh, AF4-AF9 inh, ERp5 block, SIRT5 inh)
